# Only some compounds are listed: those with a hit (about 4.1% of all), similar ones and a draw of the others.
# KCNQ1 inh = blocks the human KCNQ1 potassium channel | P51787 | CHO-K1 KCNQ1, FluxOR thallium flux fluorescence; stronger effect = higher value | B-score at 10 µM | 310,000 tested, 1.3% active | AID 2642;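 active means compounds whose thallium flux B-score, printed positive for inhibition, exceeds three library SD while starting fluorescence stays within three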;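 further: channel opened by potassium depolarization with thallium stimulus after 20 min compound exposure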
# KCNQ1 act = potentiators or activators of human KCNQ1 potassium channel | P51787 | CHO-K1 KCNQ1, thallium flux FluxOR fluorescence; stronger effect = higher value | B-score at 10 µM | 310,000 tested, 0.35% active | AID 2648;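 active means fluorescence ratio B-score, a plate-corrected score, at least three library SD, with initial intensity B-score within 5 SD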
#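 Material: CHO-K1 cells stably expressing KCNQ1. Medium: assay buffer for compound exposure, DMSO matched across wells. Reagent: K+/Tl+ depolarizing stimulus. Compound dosing: single-concentration screen. Times: 37 °C overnight plating, 90-min dark dye load, 20-min compound pretreatment. Technique: FluxOR Tl+ flux fluorescence.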
# hERG protect = shields human hERG channel from block by proarrhythmic agents; 310,000 tested, 0.51% active; activation (rescue from dofetilide block), less the hit threshold, % at 10 µM; Q12809; CHO-hERG, FluxOR thallium flux, dofetilide IC70 present;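 active means activation above the mean of controls blocked by dofetilide plus 5 SD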;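 further: thallium influx through hERG after potassium depolarization seen as dye fluorescence rise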
# KCNK3 block = human KCNK3 channel inhibition, primary screen; 340,000 tested, 0.84% active; AID 602410; O14649; CHO-KCNK3 thallium flux, FluxOR fluorescence; stronger effect = lower value; B-score at 10 µM;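 active means B-score under library mean minus 4 SD, starting fluorescence ratio at most library mean plus 5 SD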;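 further: more negative B-score means stronger inhibition of thallium flux through KCNK3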
# KCNK9 block = inhibitors of human KCNK9 two-pore domain potassium channel. B-score at 10 µM. 310,000 tested, 1.2% active. AID 488922. HEK293 KCNK9, FluxOR thallium flux fluorescence; stronger effect = lower value. Q9NPC2;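 active means ratio B-score over 3 SD below the library mean, with starting fluorescence within 5 SD of its mean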;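 further: negative B-score means less thallium flux so channel inhibition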
# Target sequence (Q9NPC2 whole entry, looked up, the tested form may be a part): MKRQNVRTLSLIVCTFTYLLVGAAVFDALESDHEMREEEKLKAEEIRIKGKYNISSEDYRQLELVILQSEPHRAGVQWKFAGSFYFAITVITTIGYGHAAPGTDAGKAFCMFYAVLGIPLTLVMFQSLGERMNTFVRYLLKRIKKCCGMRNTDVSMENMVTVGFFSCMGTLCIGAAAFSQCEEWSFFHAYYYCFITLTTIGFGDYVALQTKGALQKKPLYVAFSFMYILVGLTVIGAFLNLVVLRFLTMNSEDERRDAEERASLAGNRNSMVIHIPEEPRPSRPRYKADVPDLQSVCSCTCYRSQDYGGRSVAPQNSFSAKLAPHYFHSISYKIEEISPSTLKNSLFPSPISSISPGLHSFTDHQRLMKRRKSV
# Cl transport mod = modulates chloride dependent transport by human KCC2; Q9H2X9; KCC2 cells, thallium flux FluoZin-2 fluorescence; B-score of Tl+ flux slope (higher = more flux/activation; lower = inhibition) at 10 µM; 190,000 tested, 2.2% active;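 active means thallium flux slope and its plate-corrected score both differing from the plate sample mean at a set confidence after two filtering rounds, in either direction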;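 further: slope of fluorescence scaled to starting intensity during 10 to 20 s after thallium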
# KCNK9 block conf = confirmation of human KCNK9 potassium channel inhibitors | inhibition, % at 10 µM | 4,900 tested, 43% active | HEK293 KCNK9 cells, FluxOR thallium flux fluorescence | shares compounds with KCNK9 block | AID 492992;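 active means thallium signal inhibited by more than 5 SD of the compound-free buffer control wells, on both duplicate plates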;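 further: 0% = assay buffer control wells without compound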
# Kir21 sel = selectivity of KCNK9 modulators against mouse Kir2.1. shares compounds with KCNK9 block. Kir2.1 cells, FluxOR thallium flux fluorescence. inhibition, % at 10 µM. 4,900 tested, 4% active. AID 492993;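 active means thallium signal drop more than 5 SD beyond the mean of the no-compound control wells, seen in both duplicate plates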;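 further: signal is fluorescence rise after thallium addition divided by baseline fluorescence; plate controls were assay buffer only for no effect and full block by chlorpromazine control for full effect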
# HEK293 Tl ctr = second check of KCNK9 modulator effects in non-induced HEK293 cells | AID 492997 | 4,900 tested, 40% active | FluxOR thallium flux | inhibition, % at 10 µM | shares compounds with KCNK9 block;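 active means thallium signal drop beyond 5 SD of the untreated control mean, on both duplicate plates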;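 further: plate controls were buffer only IC0 wells for no effect and SID17386958 at its maximal inhibitory level for full effect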
# KCNK3 confirm = human KCNK3 channel inhibition, confirmation assay | shares compounds with KCNK3 block | CHO-KCNK3 thallium flux, FluxOR fluorescence; 0% buffer, 100% carvedilol maximal block | ratio percent of control, % at 10 µM | 2,400 tested, 99% active | AID 651638;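 active means ratio percent of control, averaged over triplicates, above buffer control mean plus 5 SD, cut at about 64% in these data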;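 further: ratio is the fluorescence rise from min to max over baseline after thallium stimulus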
# KCNK3 uninduced = activity in cells without induced KCNK3 expression. non-induced KCNK3 parental cells, FluxOR thallium flux; stronger effect = lower value. thallium flux ratio (lower = more inhibition) at 10 µM. shares compounds with KCNK3 block. 2,400 tested, 40% active;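 active means thallium flux ratio, averaged over three wells, more than 5 SD below the buffer control mean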;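 further: host cells are CHO cells without KCNK3 induction; ratio is peak minus trough fluorescence over baseline then normalized to buffer controls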
# * hit, by the source's call; i = inactive; / = no result shown; ! = not active in a repeat.
SMILES,KCNQ1 inh,KCNQ1 act,hERG protect,KCNK3 block,KCNK9 block,Cl transport mod,KCNK9 block conf,Kir21 sel,HEK293 Tl ctr,KCNK3 confirm,KCNK3 uninduced
CC(C)CN(C(=O)CN(C)CC(=O)Nc1ccccc1C#N)c1c(N)n(CC(C)C)c(=O)[nH]c1=O,/,/,/,i,/,/,/,/,/,/,/
CSc1nc2ccc(NS(=O)(=O)c3ccc(Br)s3)cc2s1,6*,i,-18.6,-11.4*,-8.34*,/,35.0%*,i,i,127.0*,0.128*
Cc1sc2nc(CSC(C)C(=O)Nc3ccc(Cl)cn3)[nH]c(=O)c2c1C (stereo not drawn),/,/,/,i,/,/,/,/,/,/,/
CCOc1cc(/C=N/N=C2/NC(=O)C(CC(=O)O)S2)ccc1OCc1ccc(Cl)cc1Cl (stereo not drawn),i,i,-5.5,i,i,-0.488,i,i,i,/,/
COc1ccc(Cn2nnnc2C(c2ccccn2)N2CCN(c3cc(Cl)ccc3C)CC2)cc1 (stereo not drawn),i,i,-1.1,-9.52*,-10.6*,-0.59,43.5%*,i,44.0%*,101.0*,i
CCCCC[C@H](O)/C=C/[C@H]1CCC(=O)[C@@H]1CCCCCCC(=O)N1CCCCC1CO (stereo partly drawn),i,i,-4.1,i,-11.6*,/,60.0%*,i,i,84.7*,i
O=C(OC1CCN(c2ncc(C(F)(F)F)cc2Cl)CC1)c1ccc(Cl)cc1,i,i,-9.2,i,i,0.0738,i,i,i,/,/
CCOc1ccc(-c2nn(-c3ccccc3)cc2/C=C2\SC(=S)N(Cc3ccco3)C2=O)cc1,i,i,-8.3,i,i,1.8,/,/,/,/,/
N#CC1=C2SCN(c3ccccc3)CN2C(=O)CC1c1c(Cl)cccc1Cl (stereo not drawn),i,i,-16.6,i,i,-0.654,i,i,i,/,/
Cc1ccc(Cl)cc1N1CCN(C2CCCCC2NS(=O)(=O)c2ccccc2)CC1 (stereo not drawn),i,i,-9.8,-9.35*,-17.1*,/,54.5%*,i,43.0%*,111.7*,0.144*
O=C1c2ccccc2C(Nc2ccc3c(c2)OCCO3)N1c1ccccn1 (stereo not drawn),i,i,-10.1,-9.55*,-15.4*,-0.375,52.5%*,i,47.0%*,102.7*,i
COc1nnc(-c2ccc(N3CCCCC3)c(NC(=O)C3CCCCC3)c2)c2ccccc12,12*,i,-15.3,-11*,-14.9*,0.398,51.5%*,i,i,125.3*,0.141*
CCOc1ccc([N+](=O)[O-])c(N)c1,i,i,-6.2,i,i,0.976,/,/,/,/,/
COc1cccc(CC(=O)Nc2ccc(F)c(S(=O)(=O)N3CCOCC3)c2)c1,/,/,/,i,/,/,/,/,/,/,/
CCCCC(=O)Nc1cccc(-c2csc(-c3ccccc3)n2)c1,9*,i,-11.8,-10.2*,-10.5*,0.00303,50.0%*,i,30.0%*,125.0*,0.154*
O=[N+]([O-])c1cccc(C2CC(c3ccccc3)=NN2c2ccccc2)c1 (stereo not drawn),i,i,-5.0,i,-10.1*,/,56.5%*,i,28.0%*,94.0*,i
